# Reference: ChEMBL document CHEMBL1134286, “Novel erythromycin derivatives with aryl groups tethered to the C-6 position are potent protein synthesis inhibitors and active against multidrug-resistant respiratory pathogens” (J Med Chem, 2001)
# Columns and labels:
# [1] = Minimum inhibitory concentration against Streptococcus pyogenes PIU2548 efflux; type: functional
# In short: (§1)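 MICs were determined by agar dilution following National Committee for Clinical Laboratory Standards recommendations. Values are in µg/mL.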
# Staphylococcus aureus [2] = test: Minimum inhibitory concentration against Staphylococcus aureus A 5177 MLSB-i; type: functional; in short: as §1
# Staphylococcus aureus [3] = test: Minimum inhibitory concentration against Staphylococcus aureus A 5278 MLSB-c; type: functional; in short: as §1
# [4] = Minimum inhibitory concentration against Streptococcus pyogenes 930MLSB; type: functional; in short: as §1
# Mus musculus [5] = species on record: Mus musculus; test: Mouse protection tests for effective dose against Staphylococcus aureus 10649 ((erythromycin susceptible strain)) infected mice; type: functional
# Staphylococcus aureus [6] = test: Minimum inhibitory concentration against Staphylococcus aureus 10649 (erythromycin susceptible strain); type: functional; in short: as §1
# Streptococcus pneumoniae [7] = test: Cell free inhibiting activity against MLSB-resistant strain Streptococcus pneumoniae 1813 (methylated ribosomes for transcription/translation assay)
# [8] = Minimum inhibitory concentration against Streptococcus pneumoniae 5737 MLSB; type: functional; in short: as §1
# Streptococcus pneumoniae [9] = test: Minimum inhibitory concentration against Streptococcus pneumoniae ATCC 6303 Ery-S; type: functional; in short: as §1
# Streptococcus pneumoniae [10] = test: Minimum inhibitory concentration against Streptococcus pneumoniae 5649 efflux; type: functional; in short: as §1
# Staphylococcus aureus [11] = test: Minimum inhibitory concentration against Staphylococcus aureus ATCC 6538PEry-S; type: functional; conditions: ATCC 6538P; in short: as §1
# Streptococcus pneumoniae [12] = test: Cell free inhibiting activity against erythromycin-susceptible strain Streptococcus pneumoniae 5635 (Wild type ribosomes for transcription/translation assay); type: functional
# In short: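 Cell-free coupled transcription/translation assay using bacterial ribosome S-30 extracts. Wild-type ribosomes were isolated from the erythromycin-susceptible strain S. pneumoniae 5635. Inhibition is reported as IC50 (µM).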
# [13] = Minimum inhibitory concentration against Streptococcus pyogenes EES 61 Ery-S; type: functional; in short: as §1
# Streptococcus pneumoniae [14] = test: Minimum inhibitory concentration against Streptococcus pneumoniae 6303 (erythromycin susceptible strain); type: functional; in short: as §1
# [15] = Minimum inhibitory concentration against Haemophilus influenzae DILL Amp-R; type: functional; in short: as §1
# [16] = Minimum inhibitory concentration againstH. influenzae DILL Amp-R; type: functional; conditions: Haemophilus influenzae
# In short: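 Whole-cell MIC determined by agar dilution following National Committee for Clinical Laboratory Standards recommendations; values expressed in µg/mL.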
# Mus musculus [17] = species on record: Mus musculus; test: Mouse protection tests for effective dose against Streptococcus pneumoniae 6303 ((erythromycin susceptible strain)) infected mice; type: functional
# Streptococcus pneumoniae [18] = test: Cell free inhibiting activity against erythromycin-susceptible strain Streptococcus pneumoniae 5635 (Wild type ribosomes for transcription/translation assay)
MIC [1] [µg/mL],MIC (Staphylococcus aureus [2]) [µg/mL],MIC (Staphylococcus aureus [3]) [µg/mL],MIC [4] [µg/mL],MIC (Staphylococcus aureus [6]) [µg/mL],IC50 (Streptococcus pneumoniae [7]) [nM],MIC [8] [µg/mL],MIC (Streptococcus pneumoniae [9]) [µg/mL],MIC (Streptococcus pneumoniae [10]) [µg/mL],MIC (Staphylococcus aureus [11]) [µg/mL],IC50 (Streptococcus pneumoniae [12]) [nM],MIC [13] [µg/mL],MIC (Streptococcus pneumoniae [14]) [µg/mL],MIC [15] [µg/mL],MIC [16] [µg/mL],Compound,ED50 (Mus musculus [5]) [mg/kg],ED50 (Mus musculus [17]) [mg/kg],IC50 (Streptococcus pneumoniae [18]) [nM]
0.25,0.05,> 100,1,0.05,150000,0.5,0.004,0.25,0.05,70,0.008,0.004,2,–,CC[C@H]1OC(=O)[C@H](C)C(=O)[C@H](C)[C@@H](O[C@@H]2O[C@H](C)C[C@H](N(C)C)[C@H]2O)[C@](C)(OC/C=C/c2cnc3ccsc3c2)C[C@@H](C)C(=O)[C@H](C)[C@H]2NC(=O)O[C@@]21C,> 50,–,–
64,12.5,> 100,> 128,–,> 500000,–,–,–,0.78,150,–,–,–,32,C=CCO[C@]1(C)C[C@@H](C)C(=O)[C@H](C)[C@@H](O)[C@](C)(O)[C@@H](CC)OC(=O)[C@H](C)[C@@H](O[C@H]2C[C@@](C)(OC)[C@@H](O)[C@H](C)O2)[C@H](C)[C@H]1O[C@@H]1O[C@H](C)C[C@H](N(C)C)[C@H]1O,–,–,–
0.1,0.2,> 100,100,0.2,–,16,0.03,0.25,0.2,–,0.2,0.03,16,–,CC[C@H]1OC(=O)[C@H](C)C(=O)[C@H](C)[C@@H](O[C@@H]2O[C@H](C)C[C@H](N(C)C)[C@H]2O)[C@](C)(OC/C=C/c2cnc3ccccc3c2)C[C@@H](C)C(=O)[C@H](C)[C@@H](O)[C@]1(C)O,27.2,> 40,–
0.25,0.1,> 100,64,0.1,–,64,0.03,0.25,0.1,–,0.03,0.03,4,–,CC[C@H]1OC(=O)[C@H](C)C(=O)[C@H](C)[C@@H](O[C@@H]2O[C@H](C)C[C@H](N(C)C)[C@H]2O)[C@](C)(OC/C=C/c2ccccc2)C[C@@H](C)C(=O)[C@H](C)[C@H]2NC(=O)O[C@@]21C,30.2,> 40,–
2,0.1,> 100,> 128,–,–,> 128,0.03,2,0.2,–,0.03,–,4,–,CC[C@H]1OC(=O)[C@H](C)C(=O)[C@H](C)[C@@H](O[C@@H]2O[C@H](C)C[C@H](N(C)C)[C@H]2O)[C@](C)(OCCNCCc2ccccc2)C[C@@H](C)C(=O)[C@H](C)[C@H]2NC(=O)O[C@@]21C,–,–,–
0.25,0.1,> 100,1,0.1,40000,0.25,0.015,0.5,0.1,–,0.03,0.015,2,–,CC[C@H]1OC(=O)[C@H](C)C(=O)[C@H](C)[C@@H](O[C@@H]2O[C@H](C)C[C@H](N(C)C)[C@H]2O)[C@](C)(OC/C=C/c2ccc3nccnc3c2)C[C@@H](C)C(=O)[C@H](C)[C@H]2NC(=O)O[C@@]21C,< 6.25,33.1,80

Compound,MIC [1] [µg/mL],MIC (Staphylococcus aureus [2]) [µg/mL],MIC (Staphylococcus aureus [3]) [µg/mL],MIC [4] [µg/mL],MIC (Staphylococcus aureus [6]) [µg/mL],IC50 (Streptococcus pneumoniae [7]) [nM],MIC [8] [µg/mL],MIC (Streptococcus pneumoniae [9]) [µg/mL],MIC (Streptococcus pneumoniae [10]) [µg/mL],MIC (Staphylococcus aureus [11]) [µg/mL],IC50 (Streptococcus pneumoniae [12]) [nM],MIC [13] [µg/mL],MIC (Streptococcus pneumoniae [14]) [µg/mL],MIC [15] [µg/mL],MIC [16] [µg/mL],ED50 (Mus musculus [5]) [mg/kg],ED50 (Mus musculus [17]) [mg/kg],IC50 (Streptococcus pneumoniae [18]) [nM]
CC[C@H]1OC(=O)[C@H](C)C(=O)[C@H](C)[C@@H](O[C@@H]2O[C@H](C)C[C@H](N(C)C)[C@H]2O)[C@](C)(OCC=Cc2cnc3ccccc3c2)C[C@@H](C)C(=O)[C@H](C)[C@H]2NC(=O)O[C@@]21C [CETHROMYCIN],0.25,0.05,> 100,1,0.05,28000,0.25,0.004,0.125,0.05,–,0.004,0.004,2,–,9.4,7.8,40
CC[C@H]1OC(=O)[C@H](C)C(=O)[C@H](C)[C@@H](O[C@@H]2O[C@H](C)C[C@H](N(C)C)[C@H]2O)[C@](C)(OC)C[C@@H](C)C(=O)[C@H](C)[C@H]2N(CCCCn3cnc(-c4cccnc4)c3)C(=O)O[C@]12C [TELITHROMYCIN],–,–,–,–,0.1,–,–,–,–,–,–,–,0.004,–,–,12.5,34.1,–
